We go through 36 molecules from ChEMBL document CHEMBL2163218, “Design, synthesis, and biological and structural evaluations of novel HIV-1 protease inhibitors to combat drug resistance” (J Med Chem, 2012).

One experiment concerns the target Protease (Human immunodeficiency virus 1, UniProt Q9YQ12). In words: Inhibition of wild type HIV1 protease by FRET assay. The procedure, abridged:
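Recombinant HIV-1 protease Q7K, desalted into 20 mM sodium acetate pH 5, apparent concentration ~50 nM (UV 280 nm). Inhibitors in DMSO, 12 concentrations, added with protease to buffer pH 4.7 (0.1 M NaOAc, 1 M NaCl, 1 mM EDTA, 1 mM DTT, 2% DMSO, 1 mg/mL BSA). Cleavage started by injecting EDANS/DABCYL peptide substrate. Ki from initial velocities fitted to the Morrison equation.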

The subject of experiment [1] is Human immunodeficiency virus 1. Put plainly: Antiviral activity against wild type HIV1 infected in HEK293 cells assessed as reduction in viral replication incubated for 48 hrs by luciferase reporter based assay. Particulars: Human immunodeficiency virus 1, HEK293, 48 h. It counts as functional, organism-based.
In experiment [2] the test system is Human immunodeficiency virus 1. In words: Antiviral activity against wild type HIV1 clade B isolated form HIV1 patient infected in HEK293 cells assessed as reduction in viral replication incubated for 48 hrs by luciferase reporter based assay. Type of experiment: functional, organism-based. The following applies: Human immunodeficiency virus 1, clade B, HEK293, 48 h. A general note: Reporter assays use an easily measured gene product as a stand-in for the process of interest.

The subject of experiment [3] is Human immunodeficiency virus 1. In words: Antiviral activity against wild type HIV1 clade A isolated form HIV1 patient infected in HEK293 cells assessed as reduction in viral replication incubated for 48 hrs by luciferase reporter based assay. It counts as functional, organism-based. Particulars: Human immunodeficiency virus 1, clade A, HEK293, 48 h.
Experiment [4] concerns Human immunodeficiency virus 1. Put plainly: Antiviral activity against multidrug resistant HIV1 MDR1 containing protease M46I, I54V, V82A and L90M mutant infected in HEK293 cells assessed as reduction in viral replication incubated for 48 hrs by luciferase reporter based assay. Type of experiment: functional, organism-based. The following applies: Human immunodeficiency virus 1, MDR1, HEK293, 48 h.

The test system of experiment [5] is Human immunodeficiency virus 1. Put plainly: Antiviral activity against multidrug resistant HIV1 MDRC4 infected in HEK293 cells assessed as reduction in viral replication incubated for 48 hrs by luciferase reporter based assay. Particulars: Human immunodeficiency virus 1, MDRC4, HEK293, 48 h. Type of experiment: functional, organism-based.
The subject of experiment [6] is Human immunodeficiency virus 1. In words: Antiviral activity against wild type HIV1 clade C isolated form HIV1 patient infected in HEK293 cells assessed as reduction in viral replication incubated for 48 hrs by luciferase reporter based assay. It counts as functional, organism-based. Particulars: Human immunodeficiency virus 1, clade C, HEK293, 48 h.

Protease, sequence (Q9YQ12 whole entry): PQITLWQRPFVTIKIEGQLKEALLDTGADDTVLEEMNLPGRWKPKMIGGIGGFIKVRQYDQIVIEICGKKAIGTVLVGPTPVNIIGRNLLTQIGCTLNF

Usually Ki stands for the dissociation constant of the complex between target and ligand, obtained from inhibition or displacement. With `CC[C@H](C)CN(C[C@@H](O)[C@H](Cc1ccccc1)NC(=O)OCCNC(=O)C(F)(F)F)S(=O)(=O)c1ccc2ncsc2c1`, at Protease, the affinity, expressed as Ki, was 9.13 nM.
The EC50 is the concentration that produces a half-maximal response. For `CC[C@H](C)CN(C[C@@H](O)[C@H](Cc1ccccc1)NC(=O)OC[C@@H]1CCC(=O)N1)S(=O)(=O)c1ccc2ncsc2c1`, the EC50 in experiment [1] amounted to 15.5 nM; in experiment [2], 16.4 nM; in experiment [3] it was 25.1 nM; in experiment [4], 21.1 nM; in experiment [5], 35.6 nM; in experiment [6], 13.2 nM.
As for `CC(C)CN(C[C@@H](O)[C@H](Cc1ccccc1)NC(=O)O[C@H]1CO[C@H]2OCC[C@H]21)S(=O)(=O)c1ccc(N)cc1`, the EC50 in experiment [1] amounted to 0.25 nM; in experiment [2], 0.15 nM; in experiment [3], 0.3 nM; in experiment [4] it was 0.23 nM; in experiment [6], 0.18 nM.
`CC[C@H](C)CN(C[C@@H](O)[C@H](Cc1ccccc1)NC(=O)OCCNC(=O)OC(C)(C)C)S(=O)(=O)c1ccc(OC)cc1` came in with a Ki on Protease of 2.01 nM.
Take `CCCCCN(C[C@@H](O)[C@H](Cc1ccccc1)NC(=O)OCCN1CCOC1=O)S(=O)(=O)c1ccc(OC)cc1`: the EC50 in experiment [1] was 77.1 nM; in experiment [2] it was 52.4 nM; in experiment [3], 126 nM; in experiment [4], 300 nM; in experiment [5], 265 nM; in experiment [6], 158 nM. On Protease, this molecule came in with a Ki of 0.008 nM.
`CCCCCN(C[C@@H](O)[C@H](Cc1ccccc1)NC(=O)OCCNC(=O)C(F)(F)F)S(=O)(=O)c1ccc2ncsc2c1` showed a Ki at Protease of 19.7 nM.
Still for that read-out and setting: then `CC[C@H](C)CN(C[C@@H](O)[C@H](Cc1ccccc1)NC(=O)OC[C@@H](C)C(=O)OC)S(=O)(=O)c1ccc2ncsc2c1`, with 1.39 nM; and `CC[C@H](C)CN(C[C@@H](O)[C@H](Cc1ccccc1)NC(=O)OCCNC(=O)C(F)(F)F)S(=O)(=O)c1ccc(OC)cc1`, with 11.9 nM.
Regarding `CCCCCN(C[C@@H](O)[C@H](Cc1ccccc1)NC(=O)OCCNC(=O)OC(C)(C)C)S(=O)(=O)c1ccc(OC)cc1`, the affinity at Protease corresponds to a Ki of 2.95 nM.
On the same count and under the same terms, then `CC[C@H](C)CN(C[C@@H](O)[C@H](Cc1ccccc1)NC(=O)O[C@@H]1CCOC1=O)S(=O)(=O)c1ccc(OC)cc1`, with 35.1 nM; and `CCCCCN(C[C@@H](O)[C@H](Cc1ccccc1)NC(=O)O[C@H](C)CCC(C)=O)S(=O)(=O)c1ccc2ncsc2c1`, with 3.38 nM; and `CC[C@H](C)CN(C[C@@H](O)[C@H](Cc1ccccc1)NC(=O)OC(C)(C)C)S(=O)(=O)c1ccc2ncsc2c1`, with 0.243 nM.
Turning to `CCCCCN(C[C@@H](O)[C@H](Cc1ccccc1)NC(=O)OCCN1CCNC1=O)S(=O)(=O)c1ccc2ncsc2c1`, the EC50 in experiment [1] was 83.8 nM; in experiment [2], 53.9 nM; in experiment [3], 99.7 nM; in experiment [4], 237 nM; in experiment [5] it was 274 nM; in experiment [6] it was 130 nM. Moreover, at Protease, the Ki was found to be 0.217 nM.
As to `CC[C@H](C)CN(C[C@@H](O)[C@H](Cc1ccccc1)NC(=O)OCCN1CCNC1=O)S(=O)(=O)c1ccc2ncsc2c1`, the concentration giving a half-maximal response (EC50) in experiment [1] came to 34.8 nM; in experiment [2], 21.6 nM; in experiment [3], 31.4 nM; in experiment [4], 50.4 nM; in experiment [5], 88.1 nM; in experiment [6], 49.3 nM.
With `CC[C@H](C)CN(C[C@@H](O)[C@H](Cc1ccccc1)NC(=O)OCCNC(=O)C(Cl)Cl)S(=O)(=O)c1ccc2ncsc2c1`, the EC50 in experiment [1] stood at 43 nM; in experiment [2] it was 28.6 nM; in experiment [3] it was 64.1 nM; in experiment [4] it was 144 nM; in experiment [5] it was 189 nM; in experiment [6], 88 nM.
With `CCCCCN(C[C@@H](O)[C@H](Cc1ccccc1)NC(=O)O[C@H](C)CCC(C)=O)S(=O)(=O)c1ccc(OC)cc1`, at Protease, the Ki turned out to be 6.98 nM.
As for `CC(C)CN(C[C@@H](O)[C@H](Cc1ccccc1)NC(=O)O[C@H]1CCOC1)S(=O)(=O)c1ccc(N)cc1`, the EC50 in experiment [1] is 3 nM; in experiment [2], 1.8 nM; in experiment [3], 2.6 nM; in experiment [4], 15.6 nM; in experiment [5], 17.5 nM; in experiment [6], 3.7 nM.
As to `CC[C@H](C)CN(C[C@@H](O)[C@H](Cc1ccccc1)NC(=O)OCCN1CCNC1=O)S(=O)(=O)c1ccc(OC)cc1`, the EC50 in experiment [1] was determined as 84.4 nM; in experiment [2], 57.3 nM; in experiment [3], 95.4 nM; in experiment [4], 113 nM; in experiment [5], 132 nM; in experiment [6], 135 nM.
For the molecule `CCCCCN(C[C@@H](O)[C@H](Cc1ccccc1)NC(=O)OC[C@@H]1CCC(=O)N1)S(=O)(=O)c1ccc2ncsc2c1`, the EC50 in experiment [1] is 58.9 nM; in experiment [2], 44.8 nM; in experiment [3], 82.7 nM; in experiment [4], 130 nM; in experiment [5] it was 174 nM; in experiment [6], 96.5 nM.
As to `CC[C@H](C)CN(C[C@@H](O)[C@H](Cc1ccccc1)NC(=O)OCCNC(=O)OC(C)(C)C)S(=O)(=O)c1ccc2ncsc2c1`, the EC50 came to 198 nM in experiment [1]; 183 nM in experiment [2]; 231 nM in experiment [3]; 756 nM in experiment [4]; 918 nM in experiment [5]; 331 nM in experiment [6].
`CCCCCN(C[C@@H](O)[C@H](Cc1ccccc1)NC(=O)O[C@@H]1CCOC1=O)S(=O)(=O)c1ccc(OC)cc1` came in with a Ki at Protease of 65.9 nM.
The same measure, in the same setting: then `CC[C@H](C)CN(C[C@@H](O)[C@H](Cc1ccccc1)NC(=O)O[C@H](C)CCC(C)=O)S(=O)(=O)c1ccc(OC)cc1`, with 0.426 nM.
Turning to `CC[C@H](C)CN(C[C@@H](O)[C@H](Cc1ccccc1)NC(=O)OCCNC(=O)C(Cl)Cl)S(=O)(=O)c1ccc(OC)cc1`, the EC50 was found to be 39.1 nM in experiment [1]; 30.7 nM in experiment [2]; 51.3 nM in experiment [3]; 123 nM in experiment [4]; 159 nM in experiment [5]; 84.6 nM in experiment [6].
Turning to `CC[C@H](C)CN(C[C@@H](O)[C@H](Cc1ccccc1)NC(=O)OC[C@@H](C)C(=O)OC)S(=O)(=O)c1ccc(OC)cc1`, the EC50 in experiment [1] was found to be 30.9 nM; in experiment [2] it was 20.6 nM; in experiment [3], 24.9 nM; in experiment [4], 41.8 nM; in experiment [5], 56 nM; in experiment [6], 36.3 nM.
As to `CCCCCN(C[C@@H](O)[C@H](Cc1ccccc1)NC(=O)OCCNC(=O)C(F)(F)F)S(=O)(=O)c1ccc(OC)cc1`, the Ki at Protease was found to be 31.4 nM.
With `CCCCCN(C[C@@H](O)[C@H](Cc1ccccc1)NC(=O)O[C@@H]1CCOC1=O)S(=O)(=O)c1ccc2ncsc2c1`, on Protease, affinity was put at a Ki of 42.1 nM.
In the case of `CC[C@H](C)CN(C[C@@H](O)[C@H](Cc1ccccc1)NC(=O)OCCN1CCOC1=O)S(=O)(=O)c1ccc2ncsc2c1`, the EC50 stood at 33.3 nM in experiment [1]; 12 nM in experiment [2]; 21.2 nM in experiment [3]; 32.2 nM in experiment [4]; 73.6 nM in experiment [5]; 36.2 nM in experiment [6]. This molecule also came in with a Ki on Protease of 0.005 nM.
On Protease, `CCCCCN(C[C@@H](O)[C@H](Cc1ccccc1)NC(=O)O[C@H](C)CC(=O)OC)S(=O)(=O)c1ccc(OC)cc1` registered a Ki of 17.2 nM.
Regarding `CCCCCN(C[C@@H](O)[C@H](Cc1ccccc1)NC(=O)OCCNC(=O)C(Cl)Cl)S(=O)(=O)c1ccc2ncsc2c1`, the EC50 in experiment [1] was determined as 38.3 nM; in experiment [2], 30.3 nM; in experiment [3], 79.2 nM; in experiment [4], 254 nM; in experiment [5], 285 nM; in experiment [6], 67 nM.
On Protease, `CCCCCN(C[C@@H](O)[C@H](Cc1ccccc1)NC(=O)OC[C@@H]1CCC(=O)N1)S(=O)(=O)c1ccc(OC)cc1` gave a Ki of 0.624 nM.
For `CC[C@H](C)CN(C[C@@H](O)[C@H](Cc1ccccc1)NC(=O)OCCN1CCOC1=O)S(=O)(=O)c1ccc(OC)cc1`, the EC50 in experiment [1] was 40.5 nM; in experiment [2], 27.8 nM; in experiment [3], 43.3 nM; in experiment [4], 56.1 nM; in experiment [5], 74.4 nM; in experiment [6] it was 57.3 nM.
`CCCCCN(C[C@@H](O)[C@H](Cc1ccccc1)NC(=O)OC[C@@H](C)C(=O)OC)S(=O)(=O)c1ccc2ncsc2c1`: the Ki at Protease was 3.34 nM.
Same read-out and setting: the result for `CCCCCN(C[C@@H](O)[C@H](Cc1ccccc1)NC(=O)OCCNC(=O)OC(C)(C)C)S(=O)(=O)c1ccc2ncsc2c1` reads 1.29 nM.
As for `CCCCCN(C[C@@H](O)[C@H](Cc1ccccc1)NC(=O)OCCN1CCOC1=O)S(=O)(=O)c1ccc2ncsc2c1`, the EC50 in experiment [1] was 73 nM; in experiment [2], 41.1 nM; in experiment [3] it was 96.3 nM; in experiment [4], 259 nM; in experiment [5], 420 nM; in experiment [6] it was 120 nM. Moreover, the affinity at Protease corresponds to a Ki of 0.017 nM.
Consider `CCCCCN(C[C@@H](O)[C@H](Cc1ccccc1)NC(=O)OCCN1CCNC1=O)S(=O)(=O)c1ccc(OC)cc1`, for which affinity at Protease was put at a Ki of 0.398 nM.
`CC[C@H](C)CN(C[C@@H](O)[C@H](Cc1ccccc1)NC(=O)OC[C@@H]1CCC(=O)N1)S(=O)(=O)c1ccc(OC)cc1`: the EC50 in experiment [1] came to 43.9 nM; in experiment [2], 38.5 nM; in experiment [3], 64.5 nM; in experiment [4], 37.1 nM; in experiment [5], 72.2 nM; in experiment [6], 44.1 nM.
